Measured values taken from ChEMBL document CHEMBL1157792, “Pachycladins A-E, prostate cancer invasion and migration inhibitory Eunicellin-based diterpenoids from the red sea soft coral Cladiella pachyclados” (J Nat Prod, 2010).
Activity calls are given as the source filed them. No cut-off for these calls is given here.

Tests used:
Format in all cases: functional, cell-based
PC-3 [1] = experiment: Antimigratory activity against human PC3 cells at 200 uM by wound-healing assay
How it was run: (§1)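 Confluent PC-3 monolayers (>90%) in RPMI with 10% FBS, scratched with a pipet tip, washed with PBS, then given compound in DMSO, in triplicate, with DMSO vehicle control. Incubated 24 h serum-starved at 37 °C, fixed and stained with Diff Quick. Migrated cells counted in three or more random 400× fields; mean (SEM) per field.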

PC-3 [2] = experiment: Antimigratory activity against human PC3 cells at 50 uM by wound-healing assay; how it was run: as §1
PC-3 [3] = experiment: Antiproliferative activity against human PC3 cells at 50 uM after 96 hrs by MTT assay
How it was run: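 PC-3 cells (8 × 10^3 per well) allowed to attach for 24 h, then given serum-free RPMI with compound at 50, 20, 10 or 5 µM for 96 h at 37 °C, 5% CO2. MTT added for 4 h, formazan solubilized, absorbance read at 550 nm. Cell number taken from a hemocytometer-based standard curve; IC50 obtained by nonlinear regression of log concentration against cells/well.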

PC-3 [4] = experiment: Antiinvasive activity against human PC3 cells at 50 uM by cultrex cell invasion assay
How it was run: (§2)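 PC-3 cells (50 000 per well) in serum-free RPMI seeded into the top chamber of wells coated with basement membrane extract (4 h, 37 °C), with compound in the top chamber. Lower chamber: RPMI with 10% FBS, fibronectin and N-formyl-met-leu-phe (10 nM) as chemoattractants. After 24 h at 37 °C, invaded cells stained with calcein-AM for 1 h; fluorescence read at ex 485/em 520 nm.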

PC-3 [5] = experiment: Antimigratory activity against human PC3 cells at 10 uM by wound-healing assay; how it was run: as §1
PC-3 [6] = experiment: Antiinvasive activity against human PC3 cells at 10 uM by cultrex cell invasion assay; how it was run: as §2

In the case of O=C1NC(=O)/C(=C/c2ccc(O)cc2)N1, the Activity (PC-3 [1]) is reported as “Active”.
With C=C1CC[C@H](C(C)C)[C@@H]2[C@H]1[C@H]1CC(=C)[C@]3(O)CC[C@@](C)(O3)[C@@H]2O1 the Activity (PC-3 [2]) was “Active”.
With C=C1CC[C@H](C(C)C)[C@@H]2[C@H]1[C@H]1C[C@](C)(O)[C@@H](O)CC[C@@](C)(OC(C)=O)[C@@H]2O1 the Activity (PC-3 [2]) was “Active”.
With CCCC(=O)O[C@]1(C)CC[C@H](C(C)C)[C@@H]2[C@H]1[C@H]1C[C@](C)(O)[C@@H](O)CC[C@@](C)(OC(C)=O)[C@@H]2O1 the Activity (PC-3 [3]) was “inactive”, the Activity (PC-3 [2]) was “Active” and the Activity (PC-3 [4]) was “Active”.
C=C1CC[C@H](C(C)C)[C@@H]2[C@H]1[C@H]1CC(=C)[C@@H](OC(C)=O)CC[C@@](C)(OC(C)=O)[C@@H]2O1 was tested, and the Activity (PC-3 [2]) was “Active”.
In the case of C=C1C[C@H]2O[C@H]([C@H]3[C@@H]2[C@](C)(OC(C)=O)CC[C@@H]3C(C)C)[C@@]2(C)CC[C@]1(O)O2, the Activity (PC-3 [2]) is reported as “Active”.
With C=C1CC[C@H](C(C)C)[C@@H]2[C@H]1[C@H]1CC(=C)[C@@H](O)CC[C@@](C)(OC(C)=O)[C@@H]2O1 the Activity (PC-3 [2]) was “Active”.
For C=C1CC[C@H](C(C)C)[C@@H]2[C@H]1[C@H]1C[C@](C)(O)[C@@H](OC)CC[C@@](C)(O)[C@@H]2O1, the Activity (PC-3 [2]) was “Active” and the Activity (PC-3 [4]) was “Active”.
In the case of C=C1CC[C@H](C(C)C)[C@@H]2[C@H]1[C@H]1CC(=C)[C@@H](OC(C)=O)CC[C@@](C)(O)[C@@H]2O1, the Activity (PC-3 [2]) is reported as “Active”.
C=C1CC[C@H](C(C)C)[C@@H]2[C@H]1[C@H]1C/C(C)=C\CC[C@@](C)(O)[C@@H]2O1 was tested, and the Activity (PC-3 [2]) was “Active”.
For C=C1CC[C@H](C(C)C)[C@@H]2[C@H]1[C@@H]1CC(=C)[C@@H](O)CC[C@](C)(O)[C@H]2O1, the Activity (PC-3 [2]) was “Active”.
In the case of CC(=O)O[C@]1(C)CC[C@H](C(C)C)[C@@H]2[C@H]1[C@H]1C[C@]3(C)CCC[C@@](C)(O3)[C@@H]2O1, the Activity (PC-3 [2]) is reported as “Active” and the Activity (PC-3 [4]) is reported as “Active”.
In the case of C=C1C[C@H]2O[C@H]([C@@H]3[C@@H](C(C)C)[C@H](O)C[C@@](C)(OC(=O)CCC)[C@@H]32)[C@](C)(OC(C)=O)CC[C@@H]1O, the Activity (PC-3 [2]) is reported as “Active”.
CC(=O)O[C@]1(C)CC[C@H](C(C)C)[C@@H]2[C@H]1[C@H]1C[C@](C)(O)[C@@H](O)CC[C@@](C)(OC(C)=O)[C@@H]2O1 was tested, and the Activity_index (PC-3 [5]) was “Active” and the Activity (PC-3 [6]) was “Active”.
With C=C1CC[C@H](C(C)C)[C@@H]2[C@H]1[C@H]1C[C@](C)(O)[C@@H](O)CC[C@@](C)(O)[C@@H]2O1 the Activity (PC-3 [2]) was “Active” and the Activity (PC-3 [4]) was “Active”.
In the case of C=C1C[C@H]2O[C@H]([C@@H]3[C@@H](C(C)C)[C@H](O)C[C@@](C)(OC(C)=O)[C@@H]32)[C@](C)(OC(C)=O)CC[C@@H]1O, the Activity (PC-3 [2]) is reported as “Active”.
